Lipid droplet: hepatic lipid droplet formation modulation | AML12 mouse hepatocytes, oleate lipid droplets, BODIPY imaging | inhibition, % at 6.5 µM | 240,000 tested, 0.4% active | AID 1656;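 active = lipid droplet intensity inhibited by at least 50%, with more than 500 cells counted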
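Test system: AML12 hepatocytes (mouse); reagent: oleate loading, 100 µM; dosing: one dose, 6.5 µM compound; incubation: overnight exposure; signal: fluorescence imaging, 20x objective, two fields per well; read-out basis: % inhibition of corrected integrated BODIPY droplet signal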
SMARCA2 act: SMARCA2 function activation, primary screen. MG213 cells, MMTV-luciferase reporter, dexamethasone, overnight. activation, % at 9.1 µM. 370,000 tested, 1% active; in the data active = activation above about 7.8%;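 note: 0% = vehicle wells and 100% = reference activator wells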
SR-BI HDL uptake: mouse SR-BI HDL lipid transfer inhibition | AID 488896 | Q61009 | ldlA[mSR-BI] CHO cells, DiI-HDL uptake fluorescence, 3 h | 320,000 tested, 0.96% active | inhibition, % at 12.5 µM;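 active = mean replicate inhibition of at least 70% and a set share of replicates each scoring 70 or more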;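 note: 0% = median of neutral control wells and 100% = median of positive control wells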
AHR act: human AHR activation | AHR-responsive luciferase reporter cells, luminescence | activation, % at 5 µM | 320,000 tested, 2.5% active | AID 2796; in the data active = activation above about 47%;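 note: 0% = vehicle wells and 100% = reference agonist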
Target sequence (P35869 whole entry, looked up): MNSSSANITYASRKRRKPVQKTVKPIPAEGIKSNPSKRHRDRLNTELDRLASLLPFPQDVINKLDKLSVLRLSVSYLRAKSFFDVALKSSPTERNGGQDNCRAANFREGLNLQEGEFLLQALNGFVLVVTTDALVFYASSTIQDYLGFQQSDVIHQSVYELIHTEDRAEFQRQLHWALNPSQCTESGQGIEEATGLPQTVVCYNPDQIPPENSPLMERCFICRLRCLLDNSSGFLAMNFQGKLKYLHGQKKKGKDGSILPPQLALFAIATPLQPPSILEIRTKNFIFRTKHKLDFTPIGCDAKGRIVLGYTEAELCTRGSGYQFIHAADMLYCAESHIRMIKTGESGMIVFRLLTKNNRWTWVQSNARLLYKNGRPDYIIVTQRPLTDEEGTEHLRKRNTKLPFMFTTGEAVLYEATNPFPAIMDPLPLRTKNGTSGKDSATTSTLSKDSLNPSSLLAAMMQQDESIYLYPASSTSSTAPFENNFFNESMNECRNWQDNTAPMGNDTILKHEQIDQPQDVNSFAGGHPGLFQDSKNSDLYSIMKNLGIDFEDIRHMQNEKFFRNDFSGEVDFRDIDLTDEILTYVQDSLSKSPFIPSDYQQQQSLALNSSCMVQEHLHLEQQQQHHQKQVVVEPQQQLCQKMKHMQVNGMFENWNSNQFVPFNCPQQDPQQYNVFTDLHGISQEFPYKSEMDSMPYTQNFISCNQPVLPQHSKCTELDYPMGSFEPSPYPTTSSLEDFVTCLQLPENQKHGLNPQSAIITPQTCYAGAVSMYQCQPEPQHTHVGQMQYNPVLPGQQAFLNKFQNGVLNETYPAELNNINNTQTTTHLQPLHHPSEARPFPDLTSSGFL
SR-BI uptake up: activators of SR-BI mediated HDL lipid uptake; CHO ldlA[mSR-BI] cells, DiI-HDL uptake fluorescence, 3 h; 100 = double the neutral-control signal; activation, % at 12.5 µM; 320,000 tested, 0.096% active; AID 504775;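 active = mean replicate activation of at least 60% and every replicate at or above 60%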;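 note: 0% = median plate neutral-control signal and 100% = twice that signal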
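Test system: SR-BI-overexpressing, LDLR-lacking CHO cells; Also added: labelled HDL, 10 µg/mL; Measured by: bottom-read cell fluorescence after medium removal, ex 550/em 595 nm; Timing: 3 h uptake period with compound, 37 °C; Buffer or medium: F12, 0.5% BSA, 25 mM HEPES; Doses: single compound concentration, delivered by pin transfer.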
Yeast superoxide: caloric restriction mimetics inhibiting age-related superoxide in yeast | S. cerevisiae aged cells, superoxide DHE fluorescence; stronger effect = lower value | superoxide response (% of plate mean), % at 10 µM | 330,000 tested, 0.18% active | AID 2690;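 active = superoxide response under a set limit, about three screen SD below normal, cut at about 65% in these data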;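 note: yeast aged for seven days with compound at 30 °C before DHE staining; 100% = average MFI of all compound-treated wells on the plate with controls excluded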
CR mimetic CP: yeast aging superoxide inhibition, cherry pick confirmation; 850 tested, 1% active; S. cerevisiae aging, superoxide DHE fluorescence; stronger effect = lower value; superoxide response (% of plate), % at 10 µM; shares compounds with Yeast superoxide; AID 434994;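 active = superoxide signal below 65% of the plate average of sample wells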;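 note: cells aged with compound for 7 days at 30 degrees C before staining; 100% equals mean DHE fluorescence of all compound wells on the plate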
DHE counter: DHE fluorescence interference, counter-screen artifact; shares compounds with Yeast superoxide; S. cerevisiae BY4741, flow cytometry; stronger effect = lower value; fluorescence response, % at 10 µM; 850 tested, under 10 active; AID 435000;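 active = fluorescence response below 15%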;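 note: percent of the mean fluorescence averaged over all compound wells on the plate; lower means stronger quenching of DHE signal or ROS scavenging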
* = called active by the depositor; . = not tested or not shown. The list is not random: actives were taken first. Their share in the collection is about 4.3%.

SMILES	Lipid droplet	SMARCA2 act	SR-BI HDL uptake	AHR act	SR-BI uptake up	Yeast superoxide	CR mimetic CP	DHE counter
COc1ccccc1Oc1ccc2c(c1)C(=O)N(CC(=O)O)C2=O	15	.	-20	0	20	40*	102	91
CCN(CC)C(=O)CSC1=Nc2ccccc2C2=NC(Cc3c[nH]c4ccccc34)C(=O)N12 (configuration not stated)	-21	-1	0	14	0	65*	104	91
Cc1ccc(CN2CC=CS2(=O)=O)cc1	.	-2	.	.	.	.	.	.
COc1ccccc1C(CNc1ncccc1[N+](=O)[O-])N(C)C (configuration not stated)	2	-1	-25	1	25	99	.	.
COc1ccc(NC(=O)c2ccc(S(=O)(=O)N3CCOCC3)o2)cc1	0	0	15	34	-15	64*	95	91
O=C(CSc1ccc(-c2cccnc2)nn1)Nc1ccccc1C(F)(F)F	6	-3	6	14	-6	92	101	91
COC(=O)N1C[C@H](OCc2ccccc2)[C@H]2C[C@@H]1c1ccccc1O2	.	-5	.	.	.	.	.	.
CN(c1ccccc1)S(=O)(=O)c1ccccc1Br	.	0	-2	-1	2	85	87	89
COC(=O)[C@]1(C#N)CC(=O)N(Cc2ccc(Cl)cc2)[C@@H]1c1ccc(OC)cc1	.	-4	.	.	.	.	.	.
CCCNS(=O)(=O)c1ccc(NC(=O)c2cccnc2)cc1	-10	-2	3	1	-3	58*	115	107
COC(=O)[C@@]12CCCCC3=C1N(CCC3)C(=O)[C@H]2CC(=O)NCc1ccc(OC)c(OC)c1	.	3	.	.	.	.	.	.
CCOC(=O)CCCNC(=O)OC1CC2CC1[C@H]1CCCCN1[C@H]2C (some centres not stated)	.	0	.	.	.	.	.	.
CCN(CC)C(=O)CSc1nnc(-c2ccccc2)o1	-3	4	-6	5	6	98	96	96
CS(=O)(=O)Nc1ccccc1C(=O)N1CCN(c2ccccc2)CC1	-9	-2	.	-1	.	84	111	110
COC(=O)c1nc(NC(=S)NC(=O)c2cccs2)sc1C	-3	0	-4	39	4	106	.	.
Fc1ccc(Cn2nnc3ccccc32)cc1	1	.	0	0	0	64*	94	93
CCCCOCC1CN(CCCC)S(=O)(=O)c2c(Oc3ccc(OC)cc3)cccc2O1 (configuration not stated)	.	3	.	.	.	.	.	.
Oc1ccc(/C=N/Nc2cccc3cccnc23)c(O)c1	-19	1	30	17	-30	85	.	.
CC(=O)N1CCN(C(=O)c2ccc3c(c2)S(=O)(=O)c2ccccc2C3=O)CC1	-2	0	-12	1	12	47*	95	99
CC(C)c1ccc(Nc2ncccc2C(=O)O)cc1	8	7	-7	10	7	106	.	.
Cc1cc(Br)ccc1NC(=O)CN1CCN(c2ccccn2)CC1	-20	-5	-5	1	5	106	96	91
O=C(NC(=S)NNC(=O)c1cnccn1)c1ccc(Cl)cc1	-52	-2	29	13	-29	53*	111	92
COCc1cc(N2CCN(C(=O)OC(C)(C)C)C[C@H]2C)ccc1N1CCN(Cc2ccccc2)[C@@H](C)C1	.	-4	.	.	.	.	.	.
CCCCCCCCN1CCS(=O)(=O)N(Cc2ccc(OC)cc2)C(C(=O)OC)C1 (configuration not stated)	.	-2	.	.	.	.	.	.
COCCN1Cc2cc(C(=O)OC)c3c(c2C1=O)c1cc(F)ccc1n3S(=O)(=O)c1ccc(C)cc1	.	-3	.	.	.	.	.	.
SMILES	Lipid droplet	SMARCA2 act	SR-BI HDL uptake	AHR act	SR-BI uptake up	Yeast superoxide	CR mimetic CP	DHE counter
Cc1ccc(S(=O)(=O)Nc2ccc(N3CCN(C)CC3)nc2)cc1	12	2	-18	0	18	86	.	.
Cc1ccc(-n2c(C)cc(C)c(C#N)c2=O)cc1C	-18	0	8	-3	-8	62*	100	103
C=CCn1c(Cc2cccs2)nnc1SCC(=O)Nc1cccc2ccccc12	.	-4	.	.	.	.	.	.
COc1ccc(NC(=O)N(C)C[C@@H]2OCCCC[C@@H](C)Oc3ccc(NS(C)(=O)=O)cc3C(=O)N([C@H](C)CO)C[C@@H]2C)cc1	.	-2	.	.	.	.	.	.
CC(=O)CSc1nsc(SCC(C)=O)c1C#N	-17	1	5	23	-5	111	.	.
Cn1cc(C2CC(c3ccccc3)=NN2C(=O)c2ccccc2)c2ccccc21 (configuration not stated)	3	3	-20	30	20	59*	93	103
COCC1CCN(C(=O)c2cc(COc3ccc(OC)c4ccccc34)on2)C1 (configuration not stated)	-7	3	23	45	-23	88	.	.
Cc1cc(Br)c2nc(-c3ccc(F)cc3)c(Cc3cccc(Cl)c3)n2c1	.	-4	.	.	.	.	.	.
CN(C(=O)CN1CCN(c2ccc([N+](=O)[O-])cn2)CC1)c1ccccc1	.	.	-12	-1	12	130	96	103
O=c1cc(-c2ccccc2)nc2cc(-c3ccc(Br)cc3)[nH]n12	-8	0	10	30	-10	53*	95	96
O=C(Cc1cccs1)Nc1ccccc1	-14	0	-4	.	4	106	.	.
COc1ccc(-c2ccc(=O)n(Cc3cccc(Cl)c3)n2)cc1	5	-4	-19	16	19	55*	90	89
C=CCSc1nnc(-c2ccc([N+](=O)[O-])cc2)o1	-5	5	2	-5	-2	64*	106	91
Nc1c(NCc2ccccc2)c(=O)c1=O	0	-2	-13	0	13	63*	96	91
COc1cc(NC(=O)c2cccs2)c(OC)cc1NC(=O)Cc1ccccc1	1	-4	.	1	.	109	.	.
N#Cc1ccc(NC(=O)CN2CCN(c3ccccn3)CC2)cc1	11	-1	-8	8	8	98	97	102
CCOC(=O)NC(=O)/C(C#N)=N/Nc1c(F)cccc1F	0	1	-10	10	10	93	101	104
Cc1ccc(N2CCN(C(=O)c3cccc([N+](=O)[O-])c3)CC2)cc1Cl	1	-3	8	-5	-8	112	88	99
CN1CCCCC(NC(=O)C23CC4CC(CC(C4)C2)C3)C1=O (configuration not stated)	.	-3	.	.	.	.	.	.
CCn1c(SCC(=O)N2CCCCC2)nc2c([nH]c3ccccc32)c1=O	.	-6	.	.	.	.	.	.
Cc1ccc(S(=O)(=O)N(C)[C@H]2C[C@H]3c4[nH]c5c(-c6ccccc6)cccc5c4CCN3C(=O)[C@H]2[C@H](C)O)cc1	.	-1	.	.	.	.	.	.
O=C(Cc1c[nH]c2ccccc12)Nc1nccs1	.	2	-12	39	12	98	.	.

Bioassay records deposited in PubChem BioAssay by several laboratories.
